According to ChEMBL document CHEMBL3526053, “Species-dependent uptake of glycylsarcosine but not oseltamivir in Pichia pastoris expressing the rat, mouse, and human intestinal peptide transporter PEPT1” (Drug Metab Dispos, 2012):

Experiments:
Format in all cases: ADME
[1] = target: T1, Solute carrier family 15 member 1 (Mus musculus, UniProt Q9JIP7); assay: Drug uptake in Pichia pastoris GS115 expressing mouse recombinant PEPT1 at 5 uM after 30s by dual-channel liquid scintillation counting analysis in presence of cefazolin relative to control; conditions: 0.5 min
T1 sequence (Q9JIP7 whole entry): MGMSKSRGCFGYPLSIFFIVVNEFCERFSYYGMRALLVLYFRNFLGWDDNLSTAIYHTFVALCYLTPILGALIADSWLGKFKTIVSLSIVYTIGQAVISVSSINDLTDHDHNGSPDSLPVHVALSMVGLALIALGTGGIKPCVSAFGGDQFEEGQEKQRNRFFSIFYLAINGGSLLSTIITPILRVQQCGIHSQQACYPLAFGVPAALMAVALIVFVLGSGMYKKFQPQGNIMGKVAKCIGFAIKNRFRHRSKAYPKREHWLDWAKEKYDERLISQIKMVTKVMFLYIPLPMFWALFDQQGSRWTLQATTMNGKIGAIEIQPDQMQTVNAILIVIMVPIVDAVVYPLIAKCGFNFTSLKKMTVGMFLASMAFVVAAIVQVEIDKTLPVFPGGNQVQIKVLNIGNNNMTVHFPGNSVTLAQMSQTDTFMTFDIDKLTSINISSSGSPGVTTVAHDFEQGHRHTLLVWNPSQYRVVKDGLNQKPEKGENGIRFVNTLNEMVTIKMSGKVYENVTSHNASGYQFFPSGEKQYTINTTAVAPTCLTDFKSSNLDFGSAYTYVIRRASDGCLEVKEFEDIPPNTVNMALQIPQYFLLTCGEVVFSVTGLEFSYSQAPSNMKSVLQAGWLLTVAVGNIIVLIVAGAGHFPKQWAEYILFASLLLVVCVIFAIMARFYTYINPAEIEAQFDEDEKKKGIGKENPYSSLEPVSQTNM
How it was run: (§1)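 [3H]GlySar 5.0 µM final, 30-s uptake at 24°C in 100 mM potassium phosphate pH 6.5, with or without a potential inhibitor at 10 mM. Cells are methanol-induced transformants. Values are vector-subtracted and expressed as percent of buffer control. Mean ± SE (n=3). ANOVA with Dunnett's test.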

[2] = target: T2, Solute carrier family 15 member 1 (Rattus norvegicus, UniProt P51574); assay: Drug uptake in Pichia pastoris GS115 expressing rat recombinant PEPT1 at 5 uM after 30s by dual-channel liquid scintillation counting analysis in presence of valacyclovir relative to control; conditions: 0.5 min
T2 sequence (P51574 whole entry): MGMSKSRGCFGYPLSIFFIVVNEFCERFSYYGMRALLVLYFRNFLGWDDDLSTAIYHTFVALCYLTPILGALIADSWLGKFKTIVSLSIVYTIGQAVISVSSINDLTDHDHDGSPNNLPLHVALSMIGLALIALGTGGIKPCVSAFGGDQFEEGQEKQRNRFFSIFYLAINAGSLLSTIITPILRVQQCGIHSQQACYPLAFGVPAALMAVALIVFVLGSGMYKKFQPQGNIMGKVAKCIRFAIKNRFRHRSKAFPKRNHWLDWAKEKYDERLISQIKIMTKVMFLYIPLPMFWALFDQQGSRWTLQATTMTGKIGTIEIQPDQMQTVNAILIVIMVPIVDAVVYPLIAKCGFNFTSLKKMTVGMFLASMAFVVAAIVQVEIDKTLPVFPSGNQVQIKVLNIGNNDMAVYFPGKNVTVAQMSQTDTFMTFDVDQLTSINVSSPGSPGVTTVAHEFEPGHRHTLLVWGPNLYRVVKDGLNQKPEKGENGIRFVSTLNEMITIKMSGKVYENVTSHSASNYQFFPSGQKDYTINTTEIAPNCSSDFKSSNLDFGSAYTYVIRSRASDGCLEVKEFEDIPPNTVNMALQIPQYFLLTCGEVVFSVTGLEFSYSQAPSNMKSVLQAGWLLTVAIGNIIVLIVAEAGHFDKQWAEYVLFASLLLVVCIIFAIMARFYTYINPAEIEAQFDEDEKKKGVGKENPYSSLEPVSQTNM
How it was run: (§2)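 Rat PEPT1 (pPIC3.5K-rPept1) in GS115 His+Mut+ transformant, methanol-induced 20-24 hr in BMMY at 30°C, washed into 100 mM potassium phosphate pH 6.5. [3H]GlySar final 5.0 µM with inhibitor at 10 mM, 30 sec at 24°C. Counts taken by liquid scintillation after 24 hr standing. Values are vector-subtracted and given as % of buffer control. Mean ± SE, n=3.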

[3] = target: T1, Solute carrier family 15 member 1; assay: Drug uptake in Pichia pastoris GS115 expressing mouse recombinant PEPT1 at 5 uM after 30s by dual-channel liquid scintillation counting analysis relative to control; conditions: in vivo, 0.5 min; how it was run: as §1
[4] = target: T2, Solute carrier family 15 member 1; assay: Activity at rat recombinant PEPT1 expressed in Pichia pastoris GS115 assessed as non-saturable rate constant after 30s by dual-channel liquid scintillation counting analysis
How it was run: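 [3H]GlySar concentration series 0.005-10 mM, 30-s uptake at 24°C in 100 mM potassium phosphate pH 6.5. Cells come from His+Mut+ GS115 transformants induced 20-24 h in methanol medium. Uptake is normalised to OD600. Data are fitted to Michaelis-Menten plus a first-order nonsaturable term (Kd), weighting unity. Parameters are mean ± SE (n=9).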

[5] = target: T3, Solute carrier family 15 member 1 (Homo sapiens, UniProt P46059); assay: Drug uptake in Pichia pastoris GS115 expressing human recombinant PEPT1 at 5 uM after 30s by dual-channel liquid scintillation counting analysis in presence of cephalothin relative to control; conditions: 0.5 min; how it was run: as §1
T3 sequence (P46059 whole entry): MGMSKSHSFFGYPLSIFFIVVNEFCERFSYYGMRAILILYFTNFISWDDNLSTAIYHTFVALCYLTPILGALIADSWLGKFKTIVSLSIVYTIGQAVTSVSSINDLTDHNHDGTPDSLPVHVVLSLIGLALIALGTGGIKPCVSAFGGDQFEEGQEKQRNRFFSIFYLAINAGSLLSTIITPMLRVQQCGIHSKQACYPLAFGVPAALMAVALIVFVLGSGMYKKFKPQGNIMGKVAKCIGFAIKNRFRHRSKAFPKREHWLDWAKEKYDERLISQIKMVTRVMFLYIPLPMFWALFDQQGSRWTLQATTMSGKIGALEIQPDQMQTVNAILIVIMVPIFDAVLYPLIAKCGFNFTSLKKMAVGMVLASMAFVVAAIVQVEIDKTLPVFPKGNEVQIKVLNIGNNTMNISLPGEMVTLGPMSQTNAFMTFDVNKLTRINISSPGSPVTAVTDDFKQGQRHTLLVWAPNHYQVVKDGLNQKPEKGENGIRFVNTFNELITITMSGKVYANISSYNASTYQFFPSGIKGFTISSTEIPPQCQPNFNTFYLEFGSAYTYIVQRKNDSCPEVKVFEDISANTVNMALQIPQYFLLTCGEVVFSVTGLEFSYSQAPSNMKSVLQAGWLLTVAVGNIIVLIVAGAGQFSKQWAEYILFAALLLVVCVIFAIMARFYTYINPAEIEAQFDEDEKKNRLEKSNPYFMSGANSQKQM

[6] = target: T2, Solute carrier family 15 member 1; assay: Drug uptake in Pichia pastoris GS115 expressing rat recombinant PEPT1 at 5 uM after 30s by dual-channel liquid scintillation counting analysis in presence of cephradine relative to control; conditions: 0.5 min; how it was run: as §2

With `[3H]C(C(=O)O)N(C)C(=O)CN` (stereo unspecified) the Drug uptake [1] was 87.4%, the Drug uptake [2] was 5.5% and the Drug uptake [3] was 100%. The Kd [4] was 2.21 uL/OD/min, the Drug uptake [5] was 84.8% and the Drug uptake [6] was 23.4%.
